Blank lines part the entries; values can stand above or below the molecule they belong to. Activity calls are given as the source filed them. The rule behind the calls is not given here.
Assays:
HepG2 [1] = test: Cytotoxicity against human HepG2 cells by MTT assay; format: functional, cell-based
How it was run: (§1)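 Cells grown in DMEM with 10% FBS, penicillin and streptomycin at 37 °C under 5% CO₂. Seeded at 5 × 10³ per 100 µl per well and exposed to compound at 0.5–50 µM for 72 h. MTT (5 mg/ml) added for 5 h, formazan dissolved in DMSO, absorbance read at 490 nm. IC₅₀ is the concentration giving 50% growth inhibition; means of three independent determinations.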

HepG2 [2] = test: Cell cycle arrest in human HepG2 cells assessed as accumulation at subG0 phase at 5 uM after 36 hrs by FACSan flow cytometry; format: functional
How it was run: (§2)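 Cells were treated for 36 h, then washed twice in ice-cold PBS and fixed overnight in 70% ethanol at 4 °C. They were resuspended at 5 × 10⁵/ml in propidium iodide (50 µg/ml in 0.1% sodium citrate, 0.03% v/v Nonidet P-40) and held 30 min on ice. DNA-content histograms were read by FACScan flow cytometry, with sub-G₀ scored as apoptotic.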

HepG2 [3] = test: Cell cycle arrest in human HepG2 cells assessed as accumulation at subG0 phase at 50 uM after 36 hrs by FACSan flow cytometry; format: functional; how it was run: as §2
HepG2 [4] = test: Induction of apoptosis in human HepG2 cells assessed as caspase 9 activation at 50 uM after 2 to 24 hrs; format: functional, cell-based
How it was run: (§3)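 HepG-2 cells were treated for 0, 2, 4, 8, 14 and 24 h. Lysates were made on ice and cleared at 20,000g, 4 °C, and protein was measured by Bradford. 0.1 mg protein was incubated 2 h at 37 °C with Ac-DEVD-pNA (caspase-3), Ac-IETD-pNA (caspase-8) or Ac-LEHD-pNA (caspase-9), and pNA release was read at 405 nm.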

[5] = Growth inhibition of human CNE1 cells after 72 hrs by MTT assay; format: functional, cell-based; conditions: CNE; how it was run: as §1
HepG2 [6] = test: Induction of apoptosis in human HepG2 cells assessed as increase in […] mRNA expression after 26 hrs by RT-PCR; format: functional, cell-based
How it was run: (§4)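 HepG-2 cells treated at 0, 5, 10, 25 and 50 µM for 26 h. cDNA made from 1 µg total RNA and amplified for Bcl-2 and Bax over 30 cycles (98 °C 15 s, 57 °C 10 s, 72 °C 35 s), with GAPDH as control. Results expressed as fold change relative to control.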

HepG2 [7] = test: Induction of apoptosis in human HepG2 cells assessed as decrease in Bcl2 mRNA expression after 26 hrs by RT-PCR; format: functional, cell-based; how it was run: as §4
HepG2 [8] = test: Cell cycle arrest in human HepG2 cells assessed as accumulation at S phase at 50 uM after 36 hrs by FACSan flow cytometry; format: functional; how it was run: as §2
HepG2 [9] = test: Cell cycle arrest in human HepG2 cells assessed as accumulation at G1 phase at 50 uM after 36 hrs by FACSan flow cytometry; format: functional; how it was run: as §2
HepG2 [10] = test: Induction of apoptosis in human HepG2 cells assessed as change in cellular morphology at 10 uM after 36 hrs […]; format: functional, cell-based
HepG2 [11] = test: Cell cycle arrest in human HepG2 cells assessed as accumulation at G2 phase at 50 uM after 36 hrs by FACSan flow cytometry; format: functional; how it was run: as §2
HepG2 [12] = test: Cell cycle arrest in human HepG2 cells assessed as accumulation at G1 phase at 10 uM after 36 hrs by FACSan flow cytometry; format: functional; how it was run: as §2
MCF7 = test: Growth inhibition of human MCF7 cells after 72 hrs by MTT assay; format: functional, cell-based; conditions: MCF7, 72 h; how it was run: as §1
HepG2 [13] = test: Cell cycle arrest in human HepG2 cells assessed as accumulation at G2 phase at 10 uM after 36 hrs by FACSan flow cytometry; format: functional; how it was run: as §2
HepG2 [14] = test: Cell cycle arrest in human HepG2 cells assessed as accumulation at subG0 phase at 10 uM after 36 hrs by FACSan flow cytometry; format: functional; how it was run: as §2
HepG2 [15] = test: Cell cycle arrest in human HepG2 cells assessed as accumulation at S phase at 25 uM after 36 hrs by FACSan flow cytometry; format: functional; how it was run: as §2
HeLa = test: Growth inhibition of human HeLa cells after 72 hrs by MTT assay; format: functional, cell-based; how it was run: as §1
HepG2 [16] = test: Cell cycle arrest in human HepG2 cells assessed as accumulation at G1 phase at 5 uM after 36 hrs by FACSan flow cytometry; format: functional; how it was run: as §2
HepG2 [17] = test: Cell cycle arrest in human HepG2 cells assessed as accumulation at S phase at 5 uM after 36 hrs by FACSan flow cytometry; format: functional; how it was run: as §2
HepG2 [18] = test: Cell cycle arrest in human HepG2 cells assessed as accumulation at G1 phase at 25 uM after 36 hrs by FACSan flow cytometry; format: functional; how it was run: as §2
HepG2 [19] = test: Cell cycle arrest in human HepG2 cells assessed as accumulation at S phase at 10 uM after 36 hrs by FACSan flow cytometry; format: functional; how it was run: as §2
HepG2 [20] = test: Induction of apoptosis in human HepG2 cells assessed as caspase 3 activation at 50 uM after 2 to 24 hrs; format: functional, cell-based; how it was run: as §3
HepG2 [21] = test: Cell cycle arrest in human HepG2 cells assessed as accumulation at G2 phase at 5 uM after 36 hrs by FACSan flow cytometry; format: functional; how it was run: as §2
[22] = Growth inhibition of human CNE2 cells after 72 hrs by MTT assay; format: functional, cell-based; conditions: CNE-2, 72 h; how it was run: as §1
HepG2 [23] = test: Cell cycle arrest in human HepG2 cells assessed as accumulation at G2 phase at 25 uM after 36 hrs by FACSan flow cytometry; format: functional; how it was run: as §2
HepG2 [24] = test: Induction of apoptosis in human HepG2 cells assessed as caspase 8 activation at 50 uM after 2 to 24 hrs; format: functional, cell-based; how it was run: as §3
HepG2 [25] = test: Induction of apoptosis in human HepG2 cells assessed as DNA fragmentation at 10 uM after 36 hrs by agarose gel electrophoresis; format: functional, cell-based
How it was run: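 HepG-2 cells (1 × 10⁶) exposed to 0, 5, 10, 25 and 50 µM for 36 h, then trypsinized and lysed in 10 mM Tris–HCl pH 7.4, 10 mM EDTA, 0.5% Triton X-100 and proteinase K (200 µg/ml). DNA isolated by organic extraction, run on 2% agarose and stained with ethidium bromide to detect laddering.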

HepG2 [26] = test: Cell cycle arrest in human HepG2 cells assessed as accumulation at subG0 phase at 25 uM after 36 hrs by FACSan flow cytometry; format: functional; how it was run: as §2

SMILES: O=c1cc(C2CCCCC2)oc2c1ccc1ccccc12
IC50 (HepG2 [1]): 2.9 µM

SMILES: CC(C)c1ccc2oc(-c3cccc([N+](=O)[O-])c3)cc(=O)c2c1
IC50 (HepG2 [1]): > 50 µM

SMILES: O=c1cc(C2CCCC2)oc2ccc(Cl)cc12
IC50 (HepG2 [1]): 13.4 µM

SMILES: CC(C)c1ccc2oc(C3CCCCC3)cc(=O)c2c1
IC50 (HepG2 [1]): 18 µM

SMILES: CC(C)c1ccc2oc(C3CCCC3)cc(=O)c2c1
IC50 (HepG2 [1]): 8.6 µM

SMILES: O=c1cc(C2CCCCC2)oc2ccc(Cl)cc12
IC50 (HepG2 [1]): 20 µM

SMILES: O=c1cc(C2CCCC2)oc2c1ccc1ccccc12
IC50 (HepG2 [1]): 6.1 µM

SMILES: CC(C)c1ccc2oc(-c3ccc([N+](=O)[O-])cc3)cc(=O)c2c1
IC50 (HepG2 [1]): > 50 µM

SMILES: COc1ccc(-c2cc(=O)c3cc(C(C)C)ccc3o2)cc1
IC50 (HepG2 [1]): 9.9 µM

SMILES: COc1cc(-c2cc(=O)c3cc(C(C)C)ccc3o2)cc(OC)c1OC
IC50 (HepG2 [1]): 3.6 µM

IC50 (MCF7): 7.4 µM
IC50 (HeLa): 3 µM
SMILES: COc1cc(OC)cc(-c2cc(=O)c3cc(Cl)ccc3o2)c1
Activity (HepG2 [2]): 21.54%
Activity (HepG2 [3]): 79.32%
Activity (HepG2 [4]): Active
IC50 [5]: 10.4 µM
Activity (HepG2 [6]): Active
Activity (HepG2 [7]): Dose-dependent effect
Activity (HepG2 [8]): 3.47%
Activity (HepG2 [9]): 11.52%
Activity (HepG2 [10]): Active
Activity (HepG2 [11]): 5.69%
Activity (HepG2 [12]): 38.67%
Activity (HepG2 [13]): 13.47%
IC50 (HepG2 [1]): 1.1 µM
Activity (HepG2 [14]): 34.54%
Activity (HepG2 [15]): 9.32%
Activity (HepG2 [16]): 41.67%
Activity (HepG2 [17]): 20.32%
Activity (HepG2 [18]): 23.38%
Activity (HepG2 [19]): 13.32%
Activity (HepG2 [20]): Active
Activity (HepG2 [21]): 16.47%
IC50 [22]: 12.9 µM
Activity (HepG2 [23]): 11.47%
Activity (HepG2 [24]): Active
Activity (HepG2 [25]): Active
Activity (HepG2 [26]): 55.83%

SMILES: COc1cccc(-c2cc(=O)c3cc(C(C)C)ccc3o2)c1
IC50 (HepG2 [1]): 2.1 µM

SMILES: CC(C)c1ccc2oc(-c3ccccc3)cc(=O)c2c1
IC50 (HepG2 [1]): 6.4 µM

SMILES: COc1ccccc1-c1cc(=O)c2cc(C(C)C)ccc2o1
IC50 (HepG2 [1]): 5.4 µM
